ChEMBL document CHEMBL1759856, “Synthesis and study of 2-amino-7-bromofluorenes modified with nitroxides and their precursors as dual anti-amyloid and antioxidant active compounds” (Eur J Med Chem, 2011)
The source made the active and inactive calls. The calls are words filed in the database; no cut-off is given here.

Key:
HBMEC [1] = test: Antiinflammatory activity in HBMEC cells assessed as inhibition of TGRL lipolysis-induced IL-8 gene expression by RT-PCR analysis relative to control; type: functional, cell-based; conditions: Homo sapiens
Method in brief: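 HBMEC (passage 6) were grown in serum-free or 10%-serum complete medium on attachment factor at 37°C in 5% CO2. Cells were pretreated 30 min with 200 µM compound, then exposed 3 h to TGRL (150 mg/dL) plus lipoprotein lipase (2 U/mL), preincubated together 30 min at 37°C. IL-8 mRNA was measured by SYBR Green qRT-PCR, normalized to GAPDH, comparative CT; N = 3.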

[2] = Antioxidant activity assessed as peroxyl radical scavenging activity at 10 uM by fluorescence quenching assay; type: functional
Method in brief: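 Peroxyl radicals were assayed with a commercial ORAC kit, per the manufacturer's protocol, with compound at 10 µM. The read-out was quenching of indicator fluorescence (ex 480 nm, em 520 nm).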

[3] = Antioxidant activity assessed as hydroxyl radical scavenging activity by electron paramagnetic resonance spectra analysis; type: functional; design: concentration or dose not given beside the values
Method in brief: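 For EPR, 9 µl of ROS mixture was combined immediately with 1 µl of compound from a 2 mM stock. About 5 µl was loaded into a sealed quartz capillary for measurement.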

[4] = Antioxidant activity assessed as hydroxyl radical scavenging activity at 0.2 to 10 uM; type: functional
Method in brief: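 Hydroxyl radical scavenging was measured with a commercial HORAC kit, per the manufacturer's protocol, at compound concentrations of 0.2, 1 and 10 µM. Read-out was fluorescence (ex 485 nm, em 530 nm) of a reporter that is inversely proportional to surviving radical. Distilled water served as control.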

[5] = Antioxidant activity assessed as peroxyl radical scavenging activity by electron paramagnetic resonance spectra analysis; type: functional
HBMEC [6] = test: Antiinflammatory activity in HBMEC cells assessed as inhibition of TGRL lipolysis-induced COX-2 gene expression by RT-PCR analysis relative to control; type: functional, cell-based; conditions: Homo sapiens
Method in brief: (§1)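 Human brain microvascular endothelial cells (passage 6) grown at 37°C, 5% CO2; pre-treated 30 min with 200 µM compound, then 3 h with TGRL (150 mg/dL) plus lipoprotein lipase (2U/mL), pre-incubated together 30 min at 37°C. Total RNA reverse-transcribed; SYBR Green real-time PCR normalised to GAPDH, comparative CT method; N = 3.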

HBMEC [7] = test: Antiinflammatory activity in HBMEC cells assessed as inhibition of TGRL lipolysis-induced ATF3 gene expression by RT-PCR analysis relative to control; type: functional, cell-based; conditions: Homo sapiens; method in brief: as §1

Row | SMILES | Activity (HBMEC [1]) | Activity [2] | Activity [3] | Activity [4] | Activity [5] | fold change (FC) (HBMEC [6]) | fold change (FC) (HBMEC [7])
1 | CN1C(C)(C)C=C(CNc2ccc3c(c2)Cc2cc(Br)ccc2-3)C1(C)C | inactive | Active | 29% | Active | 100% |  | 
2 | CN(CC1=CC(C)(C)N([O])C1(C)C)c1ccc2c(c1)Cc1cc(Br)ccc1-2 |  | Active | 18% | Active |  | 2.7 | 18.3
3 | CN(C)c1ccc2c(c1)Cc1cc(Br)ccc1-2 |  | Active |  | Active |  |  | 
4 | CN(CC1=CC(C)(C)NC1(C)C)c1ccc2c(c1)Cc1cc(Br)ccc1-2 | inactive | Active | 18% | Active | 100% |  | 
5 | CC1(C)C=C(CNc2ccc3c(c2)Cc2cc(Br)ccc2-3)CC(C)(C)N1[O] | Active | Active | 26% | Active |  |  | 
6 | CC1(C)C=C(CNc2ccc3c(c2)Cc2cc(Br)ccc2-3)CC(C)(C)N1O | Active | Active | 61% | Active | 80% |  | 
7 | CC1(C)CC(O)CC(C)(C)N1[O] |  | Active |  | Active |  |  | 
8 | CC1(C)C(Br)=C(CNc2ccc3c(c2)Cc2cc(Br)ccc2-3)C(C)(C)N1[O] | inactive | Active | 10% | Active |  |  | 
9 | CC1(C)C=C(CNc2ccc3c(c2)Cc2cc(Br)ccc2-3)C(C)(C)N1[O] | inactive | Active | 28% | Active | 73% |  | 
